# What was measured:
# [1] = folding enthalpy; higher = less favourable; fluorescence melt of hairpins on a sequencing array, two-state fit; settings: sodium 0.088 M
# Outline: (§1)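 Hairpins were imaged by Cy3 fluorescence on a sequenced MiSeq flow cell with annealed Cy3 and quencher oligos, in 50 mM Na-HEPES pH 8.0, 25 mM NaCl, in 2.5 °C steps up to 60 °C. Bootstrapped two-state fits of normalised signals gave melting temperature and folding enthalpy. Four replicates were combined by inverse variance, and fitted temperatures were raised by 9.35 °C to match UV melts.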
# [2] = melting temperature; fluorescence melt of hairpins on a sequencing array, two-state fit, raised by 9.35 °C to match UV melts; settings: sodium 0.088 M
# Outline: as §1
Sequence,folding enthalpy [1],Tm [2]
GCCCTCCGAAAGGATGGC (((.(((....))).))),-37.5 kcal/mol,55 °C
GCCCTCGGAAACAAGGGC (((((.(....).))))),-35.8 kcal/mol,49.6 °C
GCCCTGACGAAAGTCGGC (((..(((....)))))),-13.6 kcal/mol,48.9 °C
GCCCTGCGAAAGCATTGC ((..(((....)))..)),-8.56 kcal/mol,29.3 °C
GCCCTGCGAAAGCCAGGC (((..((....))..))),-15.7 kcal/mol,53 °C
GCCCTGCGAAAGCCGCGC ((.(.((....)).).)),-10.3 kcal/mol,34.9 °C
GCCCTGCGAAAGCGTGGC (((..((....))..))),-21.1 kcal/mol,55.6 °C
GCCCTTCGAAAGAAAGGC (((.(((....))).))),-28.5 kcal/mol,45.1 °C
GCCCTTGAAAAAGGGC ((((((....)))))),-36 kcal/mol,68 °C
GCCGAAGAAATTCGGC ((((((....)))))),-33.9 kcal/mol,67.4 °C
GCCGAAGCGAAAGCTGGC (((..(((....)))))),-31.6 kcal/mol,57.1 °C
GCCGAATCGAAAGATGGC (((..(((....)))))),-26.3 kcal/mol,46.2 °C
GCCGACGAAAGTCGTGGC ((((((....)))..))),-16.3 kcal/mol,57 °C
GCCGACGGAAACATCGGC (((((.(....).))))),-38.6 kcal/mol,53 °C
GCCGACGGAAACGTTGGC (((.(((....))).))),-45.5 kcal/mol,63.9 °C
GCCGAGCGAAAGCCCCGC ((.(.((....)).).)),-12.1 kcal/mol,32.2 °C
GCCGAGCGAAAGCTGGGC (((.(((....))).))),-30 kcal/mol,68 °C
GCCGAGCGAAAGCTTAGC ((..(((....)))..)),-14.7 kcal/mol,39.9 °C
GCCGAGGGAAACCTTGGC (((.(((....))).))),-35.4 kcal/mol,58.3 °C
GCCGAGGGAAACTTCGGC (((((.(....).))))),-46.2 kcal/mol,56.8 °C
GCCGATGCGAAAGCAGGC (((..(((....)))))),-20.1 kcal/mol,58.5 °C
GCCGATGGAAACACCGGC ((((.((....)).)))),-42.9 kcal/mol,52.4 °C
GCCGCAGGAAACCACGGC ((((..(....)..)))),-20.4 kcal/mol,42.1 °C

Sequence,folding enthalpy [1],Tm [2]
GCCGCAGGAAACCGCGGC (((((.(....).))))),-32.1 kcal/mol,67.8 °C
GCCGCCGAAAGGCAGGGC ((((((....)))..))),-20.3 kcal/mol,66.8 °C
GCCGCCGAAAGGCCAGGC ((((((....)))..))),-20.4 kcal/mol,56.1 °C
GCCGCCGAAAGGCCGGGC ((((((....)))..))),-16.9 kcal/mol,60.4 °C
GCCGCCGAAAGGCTGGC ((((((....))).))),-20.8 kcal/mol,69.2 °C
GCCGCGCGAAAGCACCGC ((.(.((....)).).)),-13.8 kcal/mol,46.5 °C
GCCGCGCGAAAGCCCCGC ((.(.((....)).).)),-7.57 kcal/mol,33.3 °C
GCCGCGCGAAAGCGTAGC ((..(((....)))..)),-13.8 kcal/mol,48.9 °C
GCCGCGCGAAAGCGTCGC ((..(((....)))..)),-10.1 kcal/mol,58 °C
GCCGCGCGAAAGCGTTGC ((..(((....)))..)),-14.6 kcal/mol,44.1 °C
GCCGCGCGAAAGCTCAGC ((.(.((....)).).)),-10.8 kcal/mol,35.1 °C
GCCGCGGGAAACCACGGC ((((.((....)).)))),-38.4 kcal/mol,63.6 °C
GCCGCGGGAAACCGCGAC (.(((((....))))).),-10.8 kcal/mol,59.7 °C
GCCGCTGGAAACAGTGGC (((.(((....))).))),-50.7 kcal/mol,62.9 °C
GCCGGACCGAAAGGTGGC (((..(((....)))))),-26.9 kcal/mol,53.4 °C
GCCGGATCGAAAGATGGC (((..(((....)))))),-17.6 kcal/mol,46 °C
GCCGGCGAAAGCCCAGGC ((((((....)))..))),-19.4 kcal/mol,57.5 °C
GCCGGCGAAAGCCCGGGC ((((((....)))..))),-17.6 kcal/mol,62.1 °C
GCCGGCGAAAGCCGAGGC ((((((....)))..))),-13.4 kcal/mol,63.1 °C
GCCGGCGAAAGCCGCGGC ((((((....)))..))),-11.9 kcal/mol,65.3 °C
GCCGGCGAAAGCCGTGGC ((((((....)))..))),-13.1 kcal/mol,58.4 °C
GCCGGGCGAAAGCCGCGC ((..(((....)))..)),-15.2 kcal/mol,60.1 °C
GCCGGGCGAAAGCCTTGC ((..(((....)))..)),-12.4 kcal/mol,40.2 °C

Sequence,folding enthalpy [1],Tm [2]
GCCGGGCGAAAGCGAGGC (((..((....))..))),-43.3 kcal/mol,66.1 °C
GCCGGGCGAAAGCGCAGC ((.(.((....)).).)),-13.2 kcal/mol,43.3 °C
GCCGGGCGAAAGCGCCGC ((.(.((....)).).)),-11.5 kcal/mol,48.7 °C
GCCGGGCGAAAGCTGGGC (((..((....))..))),-26.3 kcal/mol,61.2 °C
GCCGGTCGAAAGACGGGC (((.(((....))).))),-39.9 kcal/mol,63.9 °C
GCCGTAACGAAAGTTGGC (((..(((....)))))),-20.9 kcal/mol,49.4 °C
GCCGTACGAAAGTAGGC (((.(((....)))))),-33.6 kcal/mol,67.4 °C
GCCGTAGGAAACTACGAC (.(((((....))))).),-18.5 kcal/mol,40.8 °C
GCCGTAGGAAACTGTGGC (((..((....))..))),-11.4 kcal/mol,43.3 °C
GCCGTCACGAAAGTGGGC (((..(((....)))))),-19.5 kcal/mol,48.5 °C
GCCGTCGAAAGACAGGGC ((((((....)))..))),-38.8 kcal/mol,54.4 °C
GCCGTCGAAAGACCAGGC ((((((....)))..))),-17.5 kcal/mol,48.9 °C
GCCGTGCGAAAGCACAGC ((.((((....)))).)),-14 kcal/mol,61.2 °C
GCCGTGCGAAAGCAGCGC ((..(((....)))..)),-13.9 kcal/mol,55.9 °C
GCCGTGCGAAAGCAGTGC ((..(((....)))..)),-12.4 kcal/mol,44.7 °C
GCCGTGCGAAAGCCTGGC (((..((....))..))),-20.4 kcal/mol,56.2 °C
GCCGTGCGAAAGCGCTGC ((.(.((....)).).)),-19.6 kcal/mol,49 °C
GCCGTGCGAAAGCTAGGC (((..((....))..))),-32 kcal/mol,66.9 °C
GCCGTGCGAAAGCTTGGC (((..((....))..))),-28.5 kcal/mol,59.6 °C
GCCGTTACGAAAGTAGGC (((..(((....)))))),-33.1 kcal/mol,54.8 °C
GCCGTTCGAAAGAAGGGC (((.(((....))).))),-44 kcal/mol,60.2 °C
GCCGTTGGAAACAGTGGC (((..((....))..))),-14.4 kcal/mol,43.6 °C
GCCTAACGAAAGTTGGC (((.(((....)))))),-31.3 kcal/mol,53.7 °C

Sequence,folding enthalpy [1],Tm [2]
GCCTAAGGAAACTTAGGC (((((((....))))))),-40.1 kcal/mol,58.3 °C
GCCTACGAAAGTAAGGGC ((((((....)))..))),-23.9 kcal/mol,46.8 °C
GCCTACGAAAGTAGAGGC ((((((....)))..))),-22.7 kcal/mol,49.3 °C
GCCTACGAAAGTAGCGGC ((((((....)))..))),-19.5 kcal/mol,49.6 °C
GCCTACGAAAGTATCGGC ((((((....)))..))),-24.7 kcal/mol,40.6 °C
GCCTACGAAAGTATTGGC ((((((....)))..))),-20.5 kcal/mol,43.4 °C
GCCTACGCGAAAGCGGGC (((..(((....)))))),-14.8 kcal/mol,62.1 °C
GCCTACGGAAACACAGGC ((((..(....)..)))),-23.3 kcal/mol,34.6 °C
GCCTACGGAAACATAGGC (((((.(....).))))),-28.9 kcal/mol,40.3 °C
GCCTAGCCGAAAGGCGGC (((..(((....)))))),-14.1 kcal/mol,59.7 °C
GCCTAGCGAAAGCACGGC (((..((....))..))),-20.3 kcal/mol,54.9 °C
GCCTAGCGAAAGCAGGGC (((..((....))..))),-24 kcal/mol,62.4 °C
GCCTAGCGAAAGCATGGC (((..((....))..))),-30.7 kcal/mol,61.2 °C
GCCTAGCGAAAGCCAGGC ((((.((....)).)))),-29.4 kcal/mol,62.2 °C
GCCTAGCGAAAGCCGGGC (((..((....))..))),-20.1 kcal/mol,57.1 °C
GCCTAGCGAAAGCCTGGC (((..((....))..))),-19.6 kcal/mol,52.1 °C
GCCTAGCGAAAGCGATGC ((.(.((....)).).)),-13.4 kcal/mol,44.1 °C
GCCTAGCGAAAGCTCCGC ((..(((....)))..)),-9.3 kcal/mol,25.9 °C
GCCTAGCGAAAGCTTAGC ((..(((....)))..)),-12.6 kcal/mol,36.8 °C
GCCTAGCGAAAGCTTCGC ((..(((....)))..)),-7.98 kcal/mol,44.6 °C
GCCTAGGGAAACCTAGGC (((((((....))))))),-36.9 kcal/mol,67.5 °C

# Reference: the array DNA melting data of Ke et al. (doi:10.1101/2024.01.08.574731)
